In the library only some 10% were active in any assay of this set; here they are far more common.
PMI act satM6P = human PMI activators, high substrate, primary screen, biochemical, fluorescence intensity, near-saturating mannose 6-phosphate; coupled PMI enzyme assay, resazurin fluorescence, 20 min; active compounds read high; 1 = untreated enzyme, 0 = substrate-free blank; activation factor at 20 µM; hit rate 0.34% among 190,000;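 active = activation factor of 2 or more at 20 µM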
Target sequence (P34949 whole entry, looked up): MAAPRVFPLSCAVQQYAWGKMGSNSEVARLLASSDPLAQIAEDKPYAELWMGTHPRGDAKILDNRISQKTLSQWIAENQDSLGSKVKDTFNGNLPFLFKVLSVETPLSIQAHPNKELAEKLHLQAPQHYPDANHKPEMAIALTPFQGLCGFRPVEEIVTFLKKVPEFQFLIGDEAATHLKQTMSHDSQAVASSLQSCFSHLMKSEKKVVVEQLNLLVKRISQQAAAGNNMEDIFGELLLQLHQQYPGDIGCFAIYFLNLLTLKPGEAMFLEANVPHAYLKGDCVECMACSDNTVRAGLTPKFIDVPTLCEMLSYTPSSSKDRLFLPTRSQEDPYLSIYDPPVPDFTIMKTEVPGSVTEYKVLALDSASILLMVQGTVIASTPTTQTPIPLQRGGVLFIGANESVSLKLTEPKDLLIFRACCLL
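Test system: human phosphomannose isomerase with PGI, G6PDH, diaphorase coupling enzymes / Doses: 20 µM compound, 1% DMSO / Times: enzyme reaction with compound 20 min at room temperature / Measured by: Diaphorase-driven resazurin-to-resorufin fluorescence, excitation 544, emission 590 nm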
WT yeast gro inh = growth inhibition of WT strain, primary screen, mitochondrial fusion inhibitor project, WT and mutant strains, chemical genetic; mitochondrial fusion phenotypic screen; inhibition, % at 10 µM; hit rate 2.1% among 190,000; AID 1362, 2008; in the data active = inhibition above about 58%; tested in S. cerevisiae
PMI activator = activators of human PMI, primary screen, biochemical, fluorescence intensity, near-Km mannose 6-phosphate. Mannose-6-phosphate isomerase (Homo sapiens), P34949. purified human PMI, coupled resazurin fluorescence, 20 min; active compounds read high; 1 = vehicle control, 0 substrate-free wells. activation factor at 20 µM. hit rate 0.005% among 190,000;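 active = activation factor of 2 or more at 20 µM, relative to plate controls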
Diaph act CS = compounds boosting diaphorase resazurin reduction – biochemical, uHTS, resorufin fluorescence, counter-screen for diaphorase-coupled primary assays, primary screen. activation factor at 20 µM. AID 1229, 2008. hit rate 0.005% among 190,000. Diaphorase/resazurin coupled assay, 16 min; active compounds read high; 1 = vehicle wells, 0 = NADH-free wells;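 active = diaphorase activity raised at least twofold by the compound at 20 µM; inactive = activation factor below 2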
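Assay system: bacterial diaphorase enzyme (C. kluyveri) / Input: enzyme 0.07 U/mL final / Medium: 50 mM HEPES pH 7.4 with 4.542 mM MgCl2, 0.005% Tween 20 / Doses: single compound dose of 20 µM, 1% DMSO final / Incubation: 16 min enzyme reaction, ambient temperature / Signal: fluorescence, excitation 544 nm and emission 590 nm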
Lmaj promast = Leishmania major promastigote growth inhibition, primary screen; Leishmania major promastigotes, resazurin fluorescence viability; inhibition, % at 10 µM; hit rate 9% among 200,000; AID 1063, 2008; in the data active = inhibition above about 50%;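 note: promastigotes grown with compound for 44 hours at 28 °C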
Hits are given with their value; - = inactive.

SMILES | PMI act satM6P | WT yeast gro inh | PMI activator | Diaph act CS | Lmaj promast
COc1ccc(C(=O)/C=C/Nc2ccc(S(=O)(=O)Nc3onc(C)c3C)cc2)cc1 | - | - | - | - | 66
CCc1ccc(-c2cn3nc(C)c(C)nc3n2)cc1 | 2.2 | - | - | - | -
O=[N+]([O-])c1cc(CN2CCN(c3cccc(C(F)(F)F)c3)CC2)c2cccnc2c1O | - | - | - | - | 99
Cc1cc(C)nc(NC(=NCCc2c[nH]c3ccccc23)NC(=O)Nc2ccccc2)n1 | - | - | - | - | 72.6
C=CCNC(=S)N/N=C/c1ccc(-c2cccc([N+](=O)[O-])c2)o1 | - | - | - | - | -
CSCC[C@H](NC(=O)c1ccc(Cl)c(S(=O)(=O)N2CCCC2)c1)c1nc2ccccc2[nH]1 | - | - | - | - | -
COC(=O)c1cnc(SCc2ccc(Cl)cc2)n1C | - | - | - | - | -
O=C(Cc1ccsc1)Nc1ccc(S(=O)(=O)C(F)F)cc1 | - | - | - | - | -
COCCNC(=O)CNC(=S)N(Cc1ccccc1)Cc1cccnc1 | - | - | - | - | -
O=c1c2cc(NC(=S)N3CCC(N4CCCCC4)CC3)ccc2nc2n1CCCCC2 | - | - | - | - | -
CCc1ccc(NC(=O)COC(=O)/C=C/c2c(C)nn(C3CCS(=O)(=O)C3)c2Cl)cc1 (stereo not given) | - | - | - | - | -
Cc1ccnc2ccc(-c3nc4ccccc4o3)cc12 | - | - | - | - | -
Cc1ccc(NC(=O)COc2ccccc2CNC(C)(C)CC(C)(C)C)cc1 | - | - | - | - | 100
CCOC(=O)c1c(NC(=O)CN(C)C2CCN(C)CC2)sc(C(=O)Nc2ccccc2)c1C | - | - | - | - | 101
CCCCC(NC(=O)c1ccccc1)C(=O)OCC(=O)N1c2ccccc2Sc2ccccc21 (stereo not given) | - | - | - | - | 75.0
Cc1ccc(OCC(=O)NNC(=S)NC(=O)C(C)(C)C)c(Br)c1 | - | 84 | - | - | -
CC1=CSC2=NC(=O)/C(=C\c3cccn3-c3ccccc3)C(=N)N12 | - | - | - | - | 87.6
CCN(CC)S(=O)(=O)c1ccc(C)c(NS(=O)(=O)c2cc(/C=C/C(=O)O)cc(OC)c2OC)c1 | - | - | - | - | -
O=C(Nc1cccc(NC(=O)c2cccs2)c1)c1ccc2c(c1)OCCO2 | - | - | - | - | -
CCC1CCCCN1c1cc(C)nc2cc(-c3cccc(C)c3)nn12 (stereo not given) | - | 89 | - | - | -
Cc1oc(-c2cc(F)ccc2F)nc1CN1CCN(c2cnccn2)CC1 | - | - | - | - | -
Cc1ccc(N2C(=O)CSC2c2c(F)cccc2Cl)cc1 (stereo not given) | - | - | - | - | -
COc1ccc(N2CC(NC(=O)N3CCc4ccccc43)CC2=O)cc1OC (stereo not given) | - | - | - | - | -
CCOC(=O)N1CCC(N2CCCC(C(=O)c3cc(C)c(OC)c(C)c3)C2)CC1 (stereo not given) | - | - | - | - | 93
CCCOc1ccc(-c2nc(C#N)c(NCCCn3ccnc3)o2)cc1 | - | - | - | - | -
SMILES | PMI act satM6P | WT yeast gro inh | PMI activator | Diaph act CS | Lmaj promast
CCCS(=O)(=O)N1CCCC(C(=O)c2ccccc2OC)C1 (stereo not given) | - | - | - | - | -
O=C(N/C(=C/c1ccc(Cl)cc1)c1nc2ccccc2[nH]1)c1ccco1 | - | - | - | - | -
Cc1ccc(-c2cc(C(=O)N/N=C/c3c(C)nn(C)c3C)c3ccccc3n2)c(C)c1 | - | - | - | - | 100
O=C(CN(c1ccccc1)S(=O)(=O)c1ccccc1[N+](=O)[O-])NN=C1CCCCCCC1 | - | - | - | - | -
COc1cc(/C=N/N=C(/C(=O)c2ccccc2)c2ccccc2)cc(OC)c1O | - | 72 | - | - | -
O=C(N/N=C/c1ccc(-c2cccc([N+](=O)[O-])c2)o1)c1ccc([N+](=O)[O-])cc1 | - | - | - | - | 64
Cn1c(CS(=O)Cc2c(Cl)cccc2Cl)nnc1SCc1c(Cl)cccc1Cl (stereo not given) | - | - | - | - | -
CCn1ccnc1CN(C)Cc1cn(-c2ccccc2)nc1-c1ccc(OC)cc1F | - | - | - | - | -
COC(=O)c1c(NC(=O)c2nc3ccccc3s2)sc2c1CC(C)(C)NC2(C)C | - | 83 | - | - | 87
COc1cccc(CC2(CO)CCCN(Cc3cn[nH]c3-c3ccc(F)cc3)C2)c1 (stereo not given) | - | - | - | - | -
O=C(NNC(=S)NC1CCCCC1)c1ccccc1O | - | - | - | - | -
COc1ccc(-n2c(C)cc(/C=C3\SC(=S)N(Cc4ccco4)C3=O)c2C)cc1 | - | - | - | - | 68
C/C(=N\NC(=O)c1c(Br)c(C)nn1C)c1ccc(NC(=O)C(C)Oc2ccc(Cl)cc2C)cc1 (stereo not given) | - | - | - | - | 98
O=C(c1cccc(C(F)(F)F)c1)C1CCCN(Cc2cccn2-c2ccccn2)C1 (stereo not given) | - | - | - | - | -
N#Cc1c(NCCCO)nc(-c2ccccc2)c2c1CCCC2 | - | - | - | - | -
Cc1cccc(C)c1NC(=S)N1CCC(c2ccccc2)C1 (stereo not given) | - | - | - | - | -
O=C(COC(=O)c1ccccc1Br)NCc1ccccc1 | - | - | - | - | 59.9
COc1cc(CNCCN2CCOCC2)ccc1OCc1c(Cl)cccc1Cl | - | - | - | - | 86.4
Cc1ccc(-c2nn(-c3cccc(F)c3)cc2CN(Cc2nccn2C)C(C)C)o1 | - | - | - | - | -
Cc1cc(C)c2nc(N3CCCC(C(=O)NCCCN4CCOCC4)C3)sc2c1 (stereo not given) | - | - | - | - | -
C/C(=N\NC(=O)CNc1cccc(C)c1)c1ccc(Br)s1 | - | - | - | - | 57
CC(=O)Nc1ccc(NC2=C/C(=N/S(=O)(=O)c3cccs3)c3ccccc3C2=O)cc1 | - | - | - | - | 100
CN(C)/C=C(/C#N)C(=O)c1cccc(Oc2ccc(C(C)(C)C)cc2)c1 | - | 65 | - | - | -
COc1ccc(/C=C(/NC(=O)c2cccc([N+](=O)[O-])c2)C(=O)O)cc1 | 2 | - | - | - | -
CCC(C(=O)NC(C)(C)C)N(C(=O)Cn1nnc(-c2ccccc2F)n1)c1cccc2c1CCCC2 (stereo not given) | - | - | - | - | -
O=C(CCl)N(c1ccc(Cl)cc1)c1c[nH]c2ccccc12 | - | - | - | - | 100
O=C(O)C1Cc2ccccc2CN1C(=O)CCl (stereo not given) | - | - | - | - | -
COC(=O)Cn1nc(-c2ccc(C)cc2)c2ccccc2c1=O | - | 64 | - | - | -
